In ChEMBL document CHEMBL3259628, “Discovery of novel 2-((pyridin-3-yloxy)methyl)piperazines as α7 nicotinic acetylcholine receptor modulators for the treatment of inflammatory disorders” (J Med Chem, 2014):
Calls of active or inactive are those of the source. No cut-off for these calls is given here.

Key:
[1] = target: Neuronal acetylcholine receptor subunit alpha-7 (Rattus norvegicus, UniProt Q05941); assay: Inhibition of biotinylated alpha-bungarotoxin binding to alpha7 nAChR in rat PC12 cells by FACS analysis; type: cell-based, PC-12
Neuronal acetylcholine receptor subunit alpha-7, sequence (Q05941 whole entry): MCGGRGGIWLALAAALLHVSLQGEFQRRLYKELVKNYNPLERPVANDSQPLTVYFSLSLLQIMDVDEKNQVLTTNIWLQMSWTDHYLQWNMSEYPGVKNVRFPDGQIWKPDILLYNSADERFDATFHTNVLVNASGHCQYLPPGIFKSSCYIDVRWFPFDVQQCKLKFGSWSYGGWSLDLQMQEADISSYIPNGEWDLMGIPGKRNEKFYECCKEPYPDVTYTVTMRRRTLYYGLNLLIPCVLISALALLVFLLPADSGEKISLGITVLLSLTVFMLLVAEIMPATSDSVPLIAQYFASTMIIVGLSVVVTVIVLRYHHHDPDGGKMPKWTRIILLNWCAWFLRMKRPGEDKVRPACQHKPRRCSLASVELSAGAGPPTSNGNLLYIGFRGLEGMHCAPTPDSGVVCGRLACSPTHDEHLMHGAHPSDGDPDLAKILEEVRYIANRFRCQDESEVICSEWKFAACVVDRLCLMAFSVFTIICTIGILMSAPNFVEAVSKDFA
How it was run: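 Rat PC12 cells in binding buffer (PBS, 1.0% FBS, 0.02% sodium azide), 0.1% DMSO; biotinylated α-bungarotoxin 10 nM final, 1 h at room temperature; nonspecific binding defined with 1.5 μM unlabeled toxin. After washing, phycoerythrin-streptavidin 1.0 μg/mL final, 15 min in the dark; read by FACS. Screened at 10 and 1 μM, then eight-point 3-fold dilution IC50; mean of two or more experiments.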

[2] = target: Acetylcholine receptor; alpha1/beta1/delta/gamma (Homo sapiens) (UniProt P02708+P07510+P11230+Q07001); assay: Inhibition of alpha1beta1gammadelta nAChR (unknown origin) at 10 uM; type: protein-complex assay
How it was run: (§1)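 Receptor, ion channel and transporter binding panel run at Cerep in duplicate. Percent inhibition measured at 10 μM compound.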

[3] = target: T1, 5-hydroxytryptamine receptor 3A (Homo sapiens) (UniProt P46098); assay: Inhibition of 5-HT3 receptor (unknown origin) at 10 uM; how it was run: as §1
T1 sequence (whole entry): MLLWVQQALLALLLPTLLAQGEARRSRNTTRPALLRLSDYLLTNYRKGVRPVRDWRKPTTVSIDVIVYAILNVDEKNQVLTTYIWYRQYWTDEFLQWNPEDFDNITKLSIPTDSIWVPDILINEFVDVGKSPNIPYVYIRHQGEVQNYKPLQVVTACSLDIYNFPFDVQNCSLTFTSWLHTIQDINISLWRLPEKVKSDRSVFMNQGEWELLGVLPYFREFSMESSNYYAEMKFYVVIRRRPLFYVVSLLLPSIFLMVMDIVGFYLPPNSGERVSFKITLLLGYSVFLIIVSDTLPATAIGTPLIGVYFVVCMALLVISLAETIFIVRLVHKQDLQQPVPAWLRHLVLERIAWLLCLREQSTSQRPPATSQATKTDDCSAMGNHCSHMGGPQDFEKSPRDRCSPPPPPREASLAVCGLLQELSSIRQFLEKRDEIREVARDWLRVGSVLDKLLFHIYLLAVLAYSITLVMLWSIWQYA

[4] = target: hERG (KCNH2) (Homo sapiens, UniProt Q12809); assay: Inhibition of human ERG at 1 uM by whole-cell voltage clamp assay
hERG (KCNH2), sequence (Q12809 whole entry): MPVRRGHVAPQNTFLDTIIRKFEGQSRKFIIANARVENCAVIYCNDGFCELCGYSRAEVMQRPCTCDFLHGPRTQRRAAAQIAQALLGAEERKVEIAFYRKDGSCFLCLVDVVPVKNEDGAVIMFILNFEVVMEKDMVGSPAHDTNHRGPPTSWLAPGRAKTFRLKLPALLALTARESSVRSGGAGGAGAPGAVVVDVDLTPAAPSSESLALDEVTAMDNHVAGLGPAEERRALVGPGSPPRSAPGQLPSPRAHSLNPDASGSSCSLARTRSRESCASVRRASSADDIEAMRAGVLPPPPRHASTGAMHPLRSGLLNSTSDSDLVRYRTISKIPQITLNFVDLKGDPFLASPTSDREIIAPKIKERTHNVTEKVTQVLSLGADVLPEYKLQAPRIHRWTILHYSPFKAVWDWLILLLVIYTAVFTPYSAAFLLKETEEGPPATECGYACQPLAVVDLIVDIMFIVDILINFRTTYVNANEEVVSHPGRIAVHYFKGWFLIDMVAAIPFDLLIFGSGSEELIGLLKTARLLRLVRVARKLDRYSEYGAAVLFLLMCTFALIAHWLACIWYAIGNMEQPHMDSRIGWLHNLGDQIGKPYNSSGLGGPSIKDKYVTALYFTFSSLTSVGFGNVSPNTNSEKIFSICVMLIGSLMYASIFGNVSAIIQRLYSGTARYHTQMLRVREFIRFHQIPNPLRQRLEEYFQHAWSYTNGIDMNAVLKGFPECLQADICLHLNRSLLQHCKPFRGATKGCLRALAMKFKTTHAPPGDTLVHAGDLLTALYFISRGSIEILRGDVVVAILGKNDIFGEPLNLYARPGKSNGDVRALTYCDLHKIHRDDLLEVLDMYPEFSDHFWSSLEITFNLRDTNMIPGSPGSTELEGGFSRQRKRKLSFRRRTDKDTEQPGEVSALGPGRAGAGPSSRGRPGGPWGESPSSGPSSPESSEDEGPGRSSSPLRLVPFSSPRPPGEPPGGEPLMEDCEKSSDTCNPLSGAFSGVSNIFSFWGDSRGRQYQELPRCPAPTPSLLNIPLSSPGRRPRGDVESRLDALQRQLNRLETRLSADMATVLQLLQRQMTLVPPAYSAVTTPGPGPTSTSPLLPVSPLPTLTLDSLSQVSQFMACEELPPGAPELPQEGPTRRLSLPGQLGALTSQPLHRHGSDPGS

[5] = target: T2, CYP1A2 (Homo sapiens, UniProt P05177); assay: Inhibition of CYP1A2 (unknown origin) at 10 uM; type: ADME
T2 sequence (P05177 whole entry): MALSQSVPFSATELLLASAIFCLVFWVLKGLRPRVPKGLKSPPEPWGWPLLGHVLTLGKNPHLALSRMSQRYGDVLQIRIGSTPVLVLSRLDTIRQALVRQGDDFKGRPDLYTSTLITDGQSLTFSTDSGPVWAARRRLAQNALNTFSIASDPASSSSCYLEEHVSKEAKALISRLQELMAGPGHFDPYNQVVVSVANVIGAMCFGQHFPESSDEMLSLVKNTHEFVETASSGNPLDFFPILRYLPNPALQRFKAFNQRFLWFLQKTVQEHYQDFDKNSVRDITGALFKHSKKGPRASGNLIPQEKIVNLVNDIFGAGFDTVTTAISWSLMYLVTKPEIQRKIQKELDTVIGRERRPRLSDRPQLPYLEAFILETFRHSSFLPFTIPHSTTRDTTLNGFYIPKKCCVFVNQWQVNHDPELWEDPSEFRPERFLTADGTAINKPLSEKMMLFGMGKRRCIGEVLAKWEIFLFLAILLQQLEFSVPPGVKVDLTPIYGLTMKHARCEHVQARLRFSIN
How it was run: (§2)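 Each of five Cyp isoforms assayed with single probe substrates rather than a substrate cocktail. Run in duplicate at Cerep. IC50 lines come from a 5-concentration titration curve.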

[6] = target: CYP2C9 (Homo sapiens, UniProt P11712); assay: Inhibition of CYP2C9 (unknown origin) at 10 uM; type: ADME; how it was run: as §2
CYP2C9, sequence (P11712 whole entry): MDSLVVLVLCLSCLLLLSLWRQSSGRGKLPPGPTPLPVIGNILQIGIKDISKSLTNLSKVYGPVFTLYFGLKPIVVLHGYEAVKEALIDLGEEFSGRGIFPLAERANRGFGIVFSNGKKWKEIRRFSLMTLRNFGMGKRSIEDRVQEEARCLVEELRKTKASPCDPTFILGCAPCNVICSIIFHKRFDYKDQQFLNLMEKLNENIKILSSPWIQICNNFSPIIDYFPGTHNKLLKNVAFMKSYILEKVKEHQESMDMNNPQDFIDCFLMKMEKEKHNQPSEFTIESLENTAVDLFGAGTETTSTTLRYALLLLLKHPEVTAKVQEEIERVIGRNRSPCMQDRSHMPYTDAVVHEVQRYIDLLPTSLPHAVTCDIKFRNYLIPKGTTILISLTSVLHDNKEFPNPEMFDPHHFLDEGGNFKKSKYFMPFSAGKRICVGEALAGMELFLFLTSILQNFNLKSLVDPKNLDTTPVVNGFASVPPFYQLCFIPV

[7] = target: CYP2C19 (Homo sapiens, UniProt P33261); assay: Inhibition of CYP2C19 (unknown origin) at 10 uM; type: ADME; how it was run: as §2
CYP2C19, sequence (P33261 whole entry): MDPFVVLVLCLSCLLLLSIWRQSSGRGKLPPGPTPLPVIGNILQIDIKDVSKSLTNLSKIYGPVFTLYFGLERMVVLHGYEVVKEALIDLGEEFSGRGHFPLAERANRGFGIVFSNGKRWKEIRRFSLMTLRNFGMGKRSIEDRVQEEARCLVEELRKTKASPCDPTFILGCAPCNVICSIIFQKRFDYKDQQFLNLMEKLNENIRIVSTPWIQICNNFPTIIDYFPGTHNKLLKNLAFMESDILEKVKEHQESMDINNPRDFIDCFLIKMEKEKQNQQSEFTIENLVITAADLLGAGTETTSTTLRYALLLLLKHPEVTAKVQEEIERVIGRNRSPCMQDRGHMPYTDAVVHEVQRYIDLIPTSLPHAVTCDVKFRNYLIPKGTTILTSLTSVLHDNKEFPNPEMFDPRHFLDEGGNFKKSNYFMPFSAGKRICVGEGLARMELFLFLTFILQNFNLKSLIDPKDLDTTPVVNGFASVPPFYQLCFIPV

[8] = target: CYP2D6 (Homo sapiens, UniProt P10635); assay: Inhibition of CYP2D6 (unknown origin) at 10 uM; type: ADME; how it was run: as §2
CYP2D6, sequence (P10635 whole entry): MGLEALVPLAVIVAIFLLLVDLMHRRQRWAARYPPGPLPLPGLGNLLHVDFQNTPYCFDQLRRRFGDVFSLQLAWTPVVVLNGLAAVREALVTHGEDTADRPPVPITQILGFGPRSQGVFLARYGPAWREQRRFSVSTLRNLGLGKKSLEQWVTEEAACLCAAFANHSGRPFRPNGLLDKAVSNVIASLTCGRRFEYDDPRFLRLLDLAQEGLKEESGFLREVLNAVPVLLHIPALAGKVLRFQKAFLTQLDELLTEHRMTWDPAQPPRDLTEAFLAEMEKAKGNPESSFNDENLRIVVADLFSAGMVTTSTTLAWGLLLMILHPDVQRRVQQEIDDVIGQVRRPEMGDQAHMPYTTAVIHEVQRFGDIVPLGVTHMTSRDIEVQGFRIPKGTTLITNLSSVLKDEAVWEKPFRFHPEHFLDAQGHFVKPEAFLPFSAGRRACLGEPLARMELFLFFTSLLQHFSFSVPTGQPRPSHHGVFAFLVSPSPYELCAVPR

[9] = target: CYP3A4 (Homo sapiens, UniProt P08684); assay: Inhibition of CYP3A4 (unknown origin) at 10 uM; type: ADME; how it was run: as §2
CYP3A4, sequence (P08684 whole entry): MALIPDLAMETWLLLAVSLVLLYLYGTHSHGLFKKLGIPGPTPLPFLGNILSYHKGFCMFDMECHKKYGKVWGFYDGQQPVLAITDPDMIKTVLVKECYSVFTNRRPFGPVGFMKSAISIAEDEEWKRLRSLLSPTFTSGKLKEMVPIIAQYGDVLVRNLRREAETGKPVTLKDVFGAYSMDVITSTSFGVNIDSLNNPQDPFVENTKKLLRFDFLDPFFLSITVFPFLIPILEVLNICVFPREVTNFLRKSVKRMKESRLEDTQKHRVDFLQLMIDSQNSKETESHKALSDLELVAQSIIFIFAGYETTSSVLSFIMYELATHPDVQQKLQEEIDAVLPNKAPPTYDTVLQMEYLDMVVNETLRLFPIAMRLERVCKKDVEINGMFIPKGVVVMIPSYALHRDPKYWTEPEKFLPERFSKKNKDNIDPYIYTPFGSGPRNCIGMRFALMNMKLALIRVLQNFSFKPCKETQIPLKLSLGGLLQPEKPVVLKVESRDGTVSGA

[10] = target: Neuronal acetylcholine receptor; alpha4/beta2 (Homo sapiens, UniProt P17787+P43681); assay: Inhibition of human alpha4beta2 nAChR at 10 uM by binding assay
[11] = tested on: Mus musculus; assay: (§3) Antiinflammatory activity against ovalbumin-induced allergic lung inflammation BALB/c mouse model assessed as reduction in neutrophils in brochoalveolar lavage fluid at 1 mg/kg, po bid administered on day 29 to 31 post ovalbumin challenge measured 8 hrs post last challenge relative to vehicle-treated control; type: functional; settings: Bronchoalveolar lavage
How it was run: (§4)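 Balb/c mice sensitized with ovalbumin by IP injection on days 1 and 14, then challenged intranasally with 100 μg ovalbumin on days 29, 30 and 31. Compound in saline given orally starting 30 min before each challenge; groups of six mice. Sham groups were saline-sensitized and allergen-challenged. BAL taken 8 h after the last challenge, with differential cell counts on slides.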

[12] = tested on: Mus musculus; assay: as §3, with “eosinophils” for “neutrophils”; type: functional; how it was run: as §4

c1cncc(OCC2CNCCN2c2nc3ccccc3s2)c1 (racemic)
IC50 [1]: 0.49 µM

c1cncc(OCC2CNCCN2c2nc3ncccc3o2)c1 (racemic)
IC50 [1]: 0.004 µM

Clc1ccc2nc(N3CCNCC3COc3cccnc3)sc2c1 (racemic)
IC50 [1]: 0.153 µM

O=C(Nc1ccc(Cl)c(Cl)c1)N1CCNCC1COc1cccnc1 (racemic)
IC50 [1]: 0.04 µM

O=C(Nc1ccc(OC(F)(F)F)cc1)N1CCNCC1COc1cccnc1 (racemic)
IC50 [1]: 0.152 µM

COc1ccc2nc(N3CCNC[C@H]3COc3cccnc3)sc2c1
IC50 [1]: 5.1 µM

O=C(c1ccccc1)c1ccc(NC(=O)N2CCNCC2COc2cccnc2)cc1 (racemic)
IC50 [1]: 0.041 µM | inhibition [2]: 10% | inhibition [3]: 16% | inhibition at 1 µM [4]: 40% | inhibition at 10 µM [5]: 16% | inhibition at 10 µM [6]: 62% | inhibition at 10 µM [7]: 49% | inhibition at 10 µM [8]: 7% | inhibition at 10 µM [9]: 23% | inhibition [10]: 18%

Brc1ccc2oc(N3CCNC[C@H]3COc3cccnc3)nc2c1
IC50 [1]: 3.2 µM

O=C(Nc1ccc(Br)cc1F)N1CCNCC1COc1cccnc1 (racemic)
IC50 [1]: 0.042 µM | inhibition [2]: 7% | inhibition [3]: 47% | inhibition at 1 µM [4]: 18% | inhibition at 10 µM [5]: 13% | inhibition at 10 µM [6]: 7% | inhibition at 10 µM [7]: 32% | inhibition at 10 µM [8]: 41% | inhibition at 10 µM [9]: 58% | inhibition [10]: 30%

O=C(Nc1ccccc1)N1CCNCC1COc1cccnc1 (racemic)
IC50 [1]: 0.68 µM

O=C(Oc1ccccc1)N1CCNCC1COc1cccnc1 (racemic)
IC50 [1]: 0.037 µM

O=C(COc1ccccc1)N1CCNCC1COc1cccnc1 (racemic)
IC50 [1]: 2.34 µM

COc1ccc2sc(N3CCNCC3COc3cccnc3)nc2c1 (racemic)
IC50 [1]: 0.107 µM

Fc1cccc2sc(N3CCNCC3COc3cccnc3)nc12 (racemic)
IC50 [1]: 0.017 µM | inhibition [2]: 20% | inhibition [3]: 99% | inhibition at 1 µM [4]: 19% | inhibition at 10 µM [5]: 63% | inhibition at 10 µM [6]: 28% | inhibition at 10 µM [7]: 60% | inhibition at 10 µM [8]: 60% | inhibition at 10 µM [9]: 75% | inhibition [10]: 53%

O=C(Nc1ccc(Br)cc1)N1CCNCC1COc1cccnc1 (racemic)
IC50 [1]: 0.05 µM

COc1ccc(NC(=O)N2CCNC[C@H]2COc2cccnc2)cc1
IC50 [1]: 18 µM | inhibition [2]: 2% | inhibition [3]: 7% | inhibition [11]: inactive | inhibition [12]: inactive

O=C(Cc1ccccc1)N1CCNCC1COc1cccnc1 (racemic)
IC50 [1]: 0.56 µM

Fc1ccc2nc(N3CCNCC3COc3cccnc3)sc2c1 (racemic)
IC50 [1]: 0.132 µM

COc1ccc(NC(=O)N2CCNCC2COc2cccnc2)cc1Cl (racemic)
IC50 [1]: 0.045 µM | inhibition [2]: 17% | inhibition [3]: 40% | inhibition at 1 µM [4]: 17% | inhibition at 10 µM [5]: 20% | inhibition at 10 µM [6]: 10% | inhibition at 10 µM [7]: 47% | inhibition at 10 µM [8]: 25% | inhibition at 10 µM [9]: 66% | inhibition [10]: 23%

O=C(Cc1ccc(Cl)cc1)N1CCNCC1COc1cccnc1 (racemic)
IC50 [1]: 0.11 µM

c1cncc(OCC2CNCCN2c2nc3ccccc3o2)c1 (racemic)
IC50 [1]: 0.106 µM | inhibition [2]: -2% | inhibition [3]: 95% | inhibition at 1 µM [4]: 22% | inhibition at 10 µM [5]: 36% | inhibition at 10 µM [6]: 20% | inhibition at 10 µM [7]: 24% | inhibition at 10 µM [8]: 87% | inhibition at 10 µM [9]: 17% | inhibition [10]: 89%

COc1ccccc1NC(=O)N1CCNCC1COc1cccnc1 (racemic)
IC50 [1]: 0.85 µM

FC(F)(F)c1ccc2nc(N3CCNCC3COc3cccnc3)sc2c1 (racemic)
IC50 [1]: 0.338 µM

Cc1ccc2nc(N3CCNCC3COc3cccnc3)sc2c1 (racemic)
IC50 [1]: 0.085 µM
